From ChEMBL document CHEMBL1130246, “Tyrosine kinase inhibitors. 13. Structure-activity relationships for soluble 7-substituted 4-[(3-bromophenyl)amino]pyrido[4,3-d]pyrimidines designed as inhibitors of the tyrosine kinase activity of the epidermal growth factor receptor” (J Med Chem, 1997)
≈ marks a conversion by molar mass, not a printed value. Where “and” joins values, the source holds several entries; their conditions need not be identical. Equal entries are not always repeated.

How the values were obtained:
[1] = molecular target: T1, Epidermal growth factor receptor (Homo sapiens, UniProt P00533); test: Inhibition of phosphorylation of polyglutamic acid/tyrosine random copolymer by epidermal growth factor receptor.
[2] = molecular target: T1, Epidermal growth factor receptor; test: Inhibition of epidermal growth factor receptor (EGFR) autophosphorylation in A431 cells
[3] = Solubility in water was determined; assay type: physicochemical
How it was run: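 Drug weighed to give approximately 50 mM, sonicated 30 min in 0.05 M sodium lactate buffer (neutral compounds, amine hydrochlorides) or water (sodium salts of acids), left 30 min, centrifuged 13 000 rpm 3 min; supernatant concentration measured by HPLC against calibration from MeOH or DMSO stocks, assuming linear response; 20 °C.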

[4] = molecular target: T1, Epidermal growth factor receptor; test: Inhibition of epidermal growth factor receptor (EGFR) from human A431 carcinoma cells
[5] = species: Mus musculus; test: Treatment-related weight loss in mice; assay type: functional
How it was run: (§1)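 Mice 18-22 g, randomized, implanted sc with A431 epidermoid or EGFR-transfected NIH 3T3 tumor fragments in right axilla on day 0; tumors maintained by serial passage in NCr nu/nu nude mice. Isethionate salts given ip in water, b.i.d. on indicated schedules (days 7-21, 3-17 or 1-15), dosed by average cage weight; solutions prepared 5 days at a time. Maximum treatment-related body weight loss recorded.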

[6] = species: Mus musculus; test: Ratio of median treated tumor mass on the last day of therapy divided by the median control tumor mass x 100%.; assay type: functional; how it was run: as §1

T1 sequence (P00533 whole entry): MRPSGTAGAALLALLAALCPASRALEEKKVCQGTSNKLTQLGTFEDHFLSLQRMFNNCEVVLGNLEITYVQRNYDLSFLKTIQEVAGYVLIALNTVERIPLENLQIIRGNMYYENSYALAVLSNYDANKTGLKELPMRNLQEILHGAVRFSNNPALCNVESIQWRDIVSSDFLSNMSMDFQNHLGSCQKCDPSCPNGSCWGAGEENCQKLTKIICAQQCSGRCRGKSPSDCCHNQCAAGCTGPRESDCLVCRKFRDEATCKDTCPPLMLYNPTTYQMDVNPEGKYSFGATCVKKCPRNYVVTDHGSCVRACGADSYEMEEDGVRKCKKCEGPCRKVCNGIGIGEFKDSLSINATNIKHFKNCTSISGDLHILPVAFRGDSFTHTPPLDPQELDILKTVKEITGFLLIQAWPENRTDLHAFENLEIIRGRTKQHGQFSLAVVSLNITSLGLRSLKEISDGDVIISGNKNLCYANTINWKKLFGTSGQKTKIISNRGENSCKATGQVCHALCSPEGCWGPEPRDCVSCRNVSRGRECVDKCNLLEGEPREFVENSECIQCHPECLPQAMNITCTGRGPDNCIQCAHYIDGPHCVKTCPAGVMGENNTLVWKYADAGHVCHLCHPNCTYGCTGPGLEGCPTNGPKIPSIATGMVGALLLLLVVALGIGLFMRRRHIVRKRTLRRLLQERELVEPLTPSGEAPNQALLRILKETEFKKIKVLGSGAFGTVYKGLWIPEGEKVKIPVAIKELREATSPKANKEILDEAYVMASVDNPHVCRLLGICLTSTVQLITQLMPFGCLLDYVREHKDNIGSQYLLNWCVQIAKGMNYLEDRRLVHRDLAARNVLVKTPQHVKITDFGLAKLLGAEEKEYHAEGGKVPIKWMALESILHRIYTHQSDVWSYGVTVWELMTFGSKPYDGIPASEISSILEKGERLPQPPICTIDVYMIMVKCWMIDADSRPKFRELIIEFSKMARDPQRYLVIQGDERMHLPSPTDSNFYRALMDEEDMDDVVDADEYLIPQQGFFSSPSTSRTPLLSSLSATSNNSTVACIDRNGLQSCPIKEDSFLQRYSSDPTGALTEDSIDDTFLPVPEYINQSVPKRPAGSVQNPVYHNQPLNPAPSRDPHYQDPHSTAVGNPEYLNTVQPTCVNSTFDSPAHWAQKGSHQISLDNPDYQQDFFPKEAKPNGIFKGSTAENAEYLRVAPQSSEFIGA

SMILES	IC50 [1] [nM]	also measured
CN(CC(=O)O)c1cc2ncnc(Nc3cccc(Br)c3)c2cn1	16	
NNc1cc2ncnc(Nc3cccc(Br)c3)c2cn1	7.1	
O=C(O)CCNc1cc2ncnc(Nc3cccc(Br)c3)c2cn1	0.61	IC50 [2]: 11400 nM
Cc1cccc(Nc2ncnc3cc(NCCCCN(C)C)ncc23)c1	5.4	
Cc1cccc(Nc2ncnc3cc(NCCCN4CCN(C)CC4)ncc23)c1	5.6	
OCC(O)CNc1cc2ncnc(Nc3cccc(Br)c3)c2cn1 (stereo unspecified)	0.92	IC50 [2]: 227 nM
OCC(O)C(O)C(O)C(O)CNc1cc2ncnc(Nc3cccc(Br)c3)c2cn1 (stereo unspecified)	4.8	
O=S(=O)(O)CCNc1cc2ncnc(Nc3cccc(Br)c3)c2cn1	1.4	IC50 [2]: > 1000 nM
Cc1cccc(Nc2ncnc3cc(NCCCn4ccnc4)ncc23)c1		solubility [3]: > 34 mM; IC50 [4]: 3.5 nM
CN1CCN(CCCNc2cc3ncnc(Nc4cccc(Br)c4)c3cn2)CC1	4.9	
O=C(O)CNc1cc2ncnc(Nc3cccc(Br)c3)c2cn1	1.5	
CN(CCO)c1cc2ncnc(Nc3cccc(Br)c3)c2cn1	2.6	
O=C(O)CCCNc1cc2ncnc(Nc3cccc(Br)c3)c2cn1	0.28	
Cc1cccc(Nc2ncnc3cc(NCCc4c[nH]cn4)ncc23)c1		solubility [3]: > 39 mM; IC50 [4]: 7.2 nM
OCCN(CCO)CCNc1cc2ncnc(Nc3cccc(Br)c3)c2cn1	9.2	
CN(C)CCNc1cc2ncnc(Nc3cccc(Br)c3)c2cn1	45	
OCCNc1cc2ncnc(Nc3cccc(Br)c3)c2cn1	0.24	

SMILES	IC50 [1] [nM]	also measured
Brc1cccc(Nc2ncnc3cc(NCCCCN4CCOCC4)ncc23)c1	5.4	
OCC(CO)Nc1cc2ncnc(Nc3cccc(Br)c3)c2cn1	14	
CN(C)CCCCNc1cc2ncnc(Nc3cccc(Br)c3)c2cn1	7.4	Weight loss [5]: 1 g
Brc1cccc(Nc2ncnc3cc(NCCCn4ccnc4)ncc23)c1		solubility [3]: > 40 mM; IC50 [4]: 0.51 nM
OCCN(CCO)CCCNc1cc2ncnc(Nc3cccc(Br)c3)c2cn1	1.2	
Brc1cccc(Nc2ncnc3cc(NCCc4c[nH]cn4)ncc23)c1		solubility [3]: 35 mM (≈ 14.4 mg/mL); IC50 [4]: 0.91 nM
CN(CC(O)C(O)C(O)C(O)CO)c1cc2ncnc(Nc3cccc(Br)c3)c2cn1 (stereo unspecified)	3.2	
CNc1cc2ncnc(Nc3cccc(C)c3)c2cn1	1.4	
CN(C)CCCNc1cc2ncnc(Nc3cccc(Br)c3)c2cn1	8.8	
Brc1cccc(Nc2ncnc3cc(NCCN4CCOCC4)ncc23)c1	3.2	IC50 [2]: 36 nM
CN(C)CCCCCNc1cc2ncnc(Nc3cccc(Br)c3)c2cn1	8.4	
Brc1cccc(Nc2ncnc3cc(NCCCN4CCOCC4)ncc23)c1	1.9	IC50 [2]: 8.1 nM; T/C [6]: 34%; Weight loss [5]: 1.7 g and 0.9 g
[O-][N+]1(CCCNc2cc3ncnc(Nc4cccc(Br)c4)c3cn2)CCOCC1	0.74	IC50 [2]: > 1000 nM
OCCN(CCO)c1cc2ncnc(Nc3cccc(Br)c3)c2cn1	12	
CN(CC(O)CO)c1cc2ncnc(Nc3cccc(Br)c3)c2cn1 (stereo unspecified)	3.2	
CN(C)CCN(C)c1cc2ncnc(Nc3cccc(Br)c3)c2cn1	40	
